A selection: hits, their analogues and other compounds. The true share with any hit is near 2.7%.
TPT1 inh: Candida albicans TPT1 enzyme inhibitors, primary screen, biochemical, fluorescence polarization; inhibition, % at 5 µM; AID 1962, 2009; 0.81% of 300,000 active; recombinant caTPT1, FP RNA substrate dephosphorylation; tRNA 2'-phosphotransferase TPT1 (Candida albicans SC5314);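 active = inhibition above the mean of all tested compounds plus 3 SD, set per screening campaign, cut at about 24% in these data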;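 also: plate controls were DMSO alone for no effect and ferristatin control at 100 nM for full effect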
NadD inh: inhibitors of S. aureus NadD, primary screen, biochemical, colorimetric, uHTS; purified NadD enzyme, colorimetric absorbance read-out; inhibition, % at 20 µM; 0.78% of 360,000 active; AID 602399, 2012; in the data active = inhibition above about 26%
CSN inh: inhibitors of CSN-mediated cullin deneddylation, primary screen, biochemical, fluorescence polarization, uHTS. COP9 signalosome complex subunit 5 (Homo sapiens), Q92905. Purified CSN, SCF-Nedd8-OG deneddylation. inhibition, % at 12.5 µM. 0.38% of 360,000 active;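 active = pattern-corrected inhibition above about 35%, with an unprinted fluorescence ratio check between 0.5 and 1.5, limit read from the data, passing the limit was not always enough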;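 also: 0% = enzyme with substrate and 100% = substrate without enzyme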
Target sequence (Q92905 whole entry, looked up, one chain of several): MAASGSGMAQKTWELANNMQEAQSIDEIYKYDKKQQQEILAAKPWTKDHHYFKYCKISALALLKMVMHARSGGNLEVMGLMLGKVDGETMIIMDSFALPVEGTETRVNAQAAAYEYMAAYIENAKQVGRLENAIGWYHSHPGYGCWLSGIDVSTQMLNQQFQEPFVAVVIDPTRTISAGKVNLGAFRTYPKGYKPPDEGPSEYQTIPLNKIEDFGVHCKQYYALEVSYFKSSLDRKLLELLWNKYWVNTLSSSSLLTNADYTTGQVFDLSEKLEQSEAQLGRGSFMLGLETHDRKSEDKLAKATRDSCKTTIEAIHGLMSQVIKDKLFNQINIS
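Schedule: reaction 90 min, room temperature / Assay system: HEK293T-derived human Csn5 enzyme / Input: Csn5 at 0.24 nM final / Measure: inhibition of Csn5 cleavage, % / Control set: substrate-only high control, full reaction low control / Technique: fluorescence polarization of the substrate / Buffer or medium: Tris/NaCl/DTT buffer, pH 7.5 / Reagent: SCFSkp2-Nedd8OG substrate at 10 nM final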
HNF4A DNA FP: change in binding of human HNF4A to DNA, primary screen, biochemical, fluorescence polarization, FITC-DNA; 1 h; activity change, % at 10 µM; 0.3% of 360,000 active; AID 1224865, 2016; in the data active = activity change above about 30%, passing the limit was not always enough
Rpn11 inh: Rpn11 (PSMD14) deubiquitinase inhibitors, primary screen, biochemical, fluorescence polarization, uHTS; AID 588493, 2011; human 26S proteasome, Ub4-pepOG fluorescence polarization; 20S core pre-blocked with epoxomicin; 0.59% of 360,000 active; inhibition, % at 20 µM;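 active = inhibition at 20 µM, scaled to each plate's controls, above about 33%, limit read from the data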
Target sequence (O00487 whole entry, looked up): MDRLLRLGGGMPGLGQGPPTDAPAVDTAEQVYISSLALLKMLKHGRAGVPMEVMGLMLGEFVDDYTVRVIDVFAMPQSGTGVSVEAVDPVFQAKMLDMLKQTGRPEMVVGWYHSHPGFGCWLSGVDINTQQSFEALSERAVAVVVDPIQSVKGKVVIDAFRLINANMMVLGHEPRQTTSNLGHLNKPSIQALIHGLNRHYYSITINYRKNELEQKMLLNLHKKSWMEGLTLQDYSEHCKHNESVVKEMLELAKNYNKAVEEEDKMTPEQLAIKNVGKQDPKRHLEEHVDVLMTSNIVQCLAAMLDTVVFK
PP1 counter: PP1-alpha phosphatase inhibitors, primary screen, counter-screen for PP5 inhibitor project, biochemical, fluorescence, OMFP substrate, single point. Serine/threonine-protein phosphatase PP1-alpha catalytic subunit (Homo sapiens), P62136. purified PP1alpha. inhibition, % at 6.7 µM. 0.9% of 320,000 active. AID 2235, 2010;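 active = inhibition above the mean inhibition of all tested compounds plus 3 SD, computed separately for each screening campaign, cut at about 15% in these data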
An asterisk follows results filed as active; . = not tested or not shown.

SMILES | TPT1 inh | NadD inh | CSN inh | HNF4A DNA FP | Rpn11 inh | PP1 counter
CCOc1ccc(Nc2nc(N)c3ccccc3n2)cc1 | . | -2 | 4 | 60* | 1 | .
C#CCOCCOCCOCCNc1nc(N2CCN(C(=O)C([C@@H](C)CC)n3cc(C(N)COC(=O)C(F)(F)F)nn3)CC2)nc(N2CCN(C(=O)[C@H](CCCCN)n3cc(C(N)[C@H](C)CC)nn3)CC2)n1 (some centres undefined) | 2 | . | . | . | . | 17*
CC(C)NC(=O)c1cc(-c2ccco2)nn1-c1ccc(Cl)cc1 | 6 | 9 | 6 | -6 | -11 | 6
COc1ccc(C(=O)c2[nH]c(N)c(C(=O)NCCc3c[nH]c4ccccc34)c2-c2ccc(Cl)cc2)cc1 | . | 25 | 0 | 7 | . | .
COc1cc(OC)c2c(O)c3c(c(-c4c5c(c(O)c6c(OC)cc(OC)cc46)CO[C@@H](C)[C@H]5O)c2c1)[C@H](O)[C@H](C)OC3 | 13 | 50* | 28 | 5 | 72* | 10
Cc1cc(/C=N/NC(=O)Cn2c3ccccc3c(=O)c3ccccc32)c(C)n1-c1ccccc1 | 3 | 45* | 5 | 8 | 17 | 14
O=C(COc1ccccc1)Nc1c2c(nn1-c1ccccc1)CS(=O)C2 (centres undefined) | -4 | -3 | -2 | 1 | 1 | -13
COc1cccc(NC(=S)N/N=C2\CC(C)(C)Oc3ccc(O)cc32)c1 | -1 | 3 | 0 | -2 | 2 | 10
COc1ccccc1OCC(=O)N1CCN(C(=O)c2ccco2)CC1 | -2 | -2 | 0 | -2 | -7 | 0
Cc1ccc(S(=O)(=O)Oc2ccc(/C=C3\C(=N)N4N=C(S(C)(=O)=O)SC4=NC3=O)cc2)cc1 | 3 | 34* | 3 | -6 | 7 | 2
Oc1ccccc1N=Cc1c(O)ccc2ccccc12 | . | 0 | 85 | 106 | . | .
Cc1ccc(Nc2cc(C)c3c(O)cccc3n2)cc1C | 0 | -4 | -1 | -4 | 1 | 10
CN(C(=O)c1cccc(NC(=O)Cc2cccc(NC(=O)C3CCCN(C(=O)CCc4ccccc4)C3)c2)c1)C1CCC1 (centres undefined) | . | 3 | -2 | 2 | 0 | .
Cc1ccc(-c2csc(C3C(N)=NC(S)=C(C#N)C34CCCCC4)n2)cc1 (centres undefined) | 12 | 27 | 3 | 3 | 23 | 17*
NNC(=O)c1cc2c(N3CCC(Cc4ccccc4)CC3)ncnc2s1 | 0 | 23 | -4 | 2 | 1 | 16*
CCN(CC(=O)Nc1c(F)cccc1F)C(=O)Cc1csc(-c2ccccc2)n1 | 2 | -3 | 0 | 1 | -1 | 0
Cc1csc(=O)n1CCC(=O)OCC(=O)N(C)c1c(N)n(Cc2ccccc2)c(=O)[nH]c1=O | . | 3 | 8 | -1 | 2 | .
COc1ccc2[nH]c(=O)c(-c3nnn(-c4ccc(Cl)c(Cl)c4)n3)cc2c1 | 1 | . | . | . | . | 9
NC(Cc1ccccc1)c1csc(NC(=O)Nc2ccccc2Oc2ccccc2)n1 (centres undefined) | . | 25 | 6 | -4 | -1 | .
CSC1=N/C(=C\c2ccc(Br)o2)C(=O)S1 | 6 | 9 | 43* | -12 | 20 | -2
Cc1ccc(C(C(=O)NC2CCCCC2)N2CCCC2)cc1 (centres undefined) | 0 | -4 | 0 | 0 | -2 | 17*
O=C(O)c1ccc2c(=O)n(Cc3ccccc3)c(SCc3ccc([N+](=O)[O-])cc3)nc2c1 | 0 | 15 | 6 | 1 | -3 | 18*
NS(=O)(=O)c1ccc(-c2ccc(/C=C3\C(=O)Nc4ccccc43)o2)cc1 | 4 | . | . | . | . | 4
CCOc1ccccc1N1Cc2cc(C)c(C)cc2C1 | 19 | 4 | 4 | 5 | 13 | 15*
COc1ccc(/C=N/NC(=O)c2nc(-c3ccccc3)n(-c3ccccc3)n2)c(O)c1 | -2 | 41* | -17 | -7 | 3 | 16*
SMILES | TPT1 inh | NadD inh | CSN inh | HNF4A DNA FP | Rpn11 inh | PP1 counter
O=C(CCOc1ccccc1)Nc1nnc(-c2ccc3c(c2)OCCO3)o1 | 0 | 3 | 5 | -1 | 15 | 2
Cc1ccc(-c2csc(Nc3ccc(C(=O)O)cc3)[n+]2Cc2ccccc2)cc1 | -2 | 44* | 9 | -46 | 6 | -5
O=C(NCc1ccc(OC(F)(F)F)cc1)c1cccc2c1C(=O)c1ccc(N3CCCC3)cc1S2(=O)=O | . | 22 | 85* | 99 | . | .
Cc1cccn2c(=O)c3cc(C(=O)NC(C)C)c(=N)n(Cc4ccncc4)c3nc12 | -4 | -3 | 3 | 52* | 0 | -1
COc1ccc(CCN2CC(C(=O)N(C)CC(=O)Nc3ccc(F)c(F)c3F)CC2=O)cc1OC (centres undefined) | . | 2 | -1 | -5 | 3 | .
COc1ccc(-c2cc(-c3ccccc3)nc(SCC(=O)Nc3ncc(C)s3)c2C#N)cc1 | 3 | 34* | 1 | -1 | 31 | 4
O=C(NCC(=O)N1CCOCC1)c1ccc(Br)o1 | -2 | 0 | -3 | -1 | 0 | 1
COC(=O)c1c(/N=C/NOCc2ccc(Cl)cc2)sc2c1CCN(c1ncc(C(F)(F)F)cc1Cl)C2 | -1 | -1 | 37* | 2 | -3 | -1
COc1cccc(/C=C2\SC(=S)N(C(C(=O)O)c3ccccc3)C2=O)c1OC (centres undefined) | 2 | -2 | 6 | 10 | 1 | 4
CC(=O)c1c(C)[nH]c(C(=O)OCC(=O)NCc2cccs2)c1C | . | -1 | -1 | 3 | -1 | -2
COc1ccc(/C=C/C(=O)NC(=S)NNC(=O)c2cccnc2)cc1 | -3 | 3 | 4 | 2 | 1 | 16*
O=C(Nc1ccc(-c2cc3ccccc3oc2=O)c(Cl)c1)c1cccnc1 | 2 | -3 | 38* | 6 | 1 | -1
O=C(NN=C1CCCCC1)c1ccccc1-n1cccc1 | -1 | -5 | 3 | -1 | -9 | -3
O=C(CN1C(=O)NC2(CCCc3ccccc32)C1=O)NC1CCCCC1 (centres undefined) | -1 | 3 | -5 | -1 | -6 | -1
COc1ccc(/C=C/C(=O)OCC(=O)NC2CCCC2)cc1 | . | -2 | 4 | 3 | -2 | -3
